Active and inactive are the calls of the source. The rule behind the calls is not given here.
Columns and labels:
Splenocyte = assay: Immunomodulatory activity in C57BL/6 mouse splenocytes bearing TLR7 receptor assessed as IL12 release at 100 ug/ml after 24 hrs by ELISA; assay type: functional, cell-based
Procedure, shortened: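 C57BL/6 splenocytes in RPMI 1640 with 10% FBS, penicillin/streptomycin, 2 mM L-glutamine, plated at 5 × 10^6 cells/mL; compounds in PBS added, 37 °C for 24 h. Supernatant IL-12 and IL-6 by ELISA; representative of three independent experiments.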

[1] = biological target: Toll-like receptor 3 (Homo sapiens) (UniProt O15455); assay: Activation of human TLR3 expressed in HEK293 assessed as induction of NF-kappaB activity reporter gene assay; assay type: cell-based
Toll-like receptor 3 (Homo sapiens), sequence (O15455 whole entry): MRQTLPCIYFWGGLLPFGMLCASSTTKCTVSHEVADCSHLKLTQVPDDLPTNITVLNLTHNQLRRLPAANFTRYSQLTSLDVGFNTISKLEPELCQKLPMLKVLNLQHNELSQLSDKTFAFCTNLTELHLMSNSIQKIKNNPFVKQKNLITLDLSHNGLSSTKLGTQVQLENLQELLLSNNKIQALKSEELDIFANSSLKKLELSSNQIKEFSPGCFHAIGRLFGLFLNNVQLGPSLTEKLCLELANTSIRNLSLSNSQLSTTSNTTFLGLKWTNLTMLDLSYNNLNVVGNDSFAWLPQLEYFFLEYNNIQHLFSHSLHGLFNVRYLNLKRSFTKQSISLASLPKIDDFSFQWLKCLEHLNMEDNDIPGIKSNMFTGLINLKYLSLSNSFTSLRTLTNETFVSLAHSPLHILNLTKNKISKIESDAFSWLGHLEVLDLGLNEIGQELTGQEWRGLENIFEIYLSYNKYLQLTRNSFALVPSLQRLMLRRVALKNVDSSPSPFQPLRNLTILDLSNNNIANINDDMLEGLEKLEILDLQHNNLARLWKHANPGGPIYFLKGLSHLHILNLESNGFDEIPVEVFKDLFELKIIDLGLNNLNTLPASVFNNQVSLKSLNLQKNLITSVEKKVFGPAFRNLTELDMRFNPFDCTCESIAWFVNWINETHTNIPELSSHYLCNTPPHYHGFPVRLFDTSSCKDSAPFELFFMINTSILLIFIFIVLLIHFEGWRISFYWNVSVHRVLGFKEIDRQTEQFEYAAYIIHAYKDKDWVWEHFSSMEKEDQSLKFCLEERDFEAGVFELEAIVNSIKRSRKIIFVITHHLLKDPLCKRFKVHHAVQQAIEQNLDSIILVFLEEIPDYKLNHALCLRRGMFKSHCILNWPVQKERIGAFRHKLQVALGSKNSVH

[2] = biological target: T1, Toll-like receptor 7 (Homo sapiens) (UniProt Q9NYK1); assay: Activation of human TLR7 expressed in HEK293XL assessed as fold induction of NF-kappaB activity at 50 ug/ml after 18 hrs by reporter gene assay relative to control
T1 sequence (whole entry): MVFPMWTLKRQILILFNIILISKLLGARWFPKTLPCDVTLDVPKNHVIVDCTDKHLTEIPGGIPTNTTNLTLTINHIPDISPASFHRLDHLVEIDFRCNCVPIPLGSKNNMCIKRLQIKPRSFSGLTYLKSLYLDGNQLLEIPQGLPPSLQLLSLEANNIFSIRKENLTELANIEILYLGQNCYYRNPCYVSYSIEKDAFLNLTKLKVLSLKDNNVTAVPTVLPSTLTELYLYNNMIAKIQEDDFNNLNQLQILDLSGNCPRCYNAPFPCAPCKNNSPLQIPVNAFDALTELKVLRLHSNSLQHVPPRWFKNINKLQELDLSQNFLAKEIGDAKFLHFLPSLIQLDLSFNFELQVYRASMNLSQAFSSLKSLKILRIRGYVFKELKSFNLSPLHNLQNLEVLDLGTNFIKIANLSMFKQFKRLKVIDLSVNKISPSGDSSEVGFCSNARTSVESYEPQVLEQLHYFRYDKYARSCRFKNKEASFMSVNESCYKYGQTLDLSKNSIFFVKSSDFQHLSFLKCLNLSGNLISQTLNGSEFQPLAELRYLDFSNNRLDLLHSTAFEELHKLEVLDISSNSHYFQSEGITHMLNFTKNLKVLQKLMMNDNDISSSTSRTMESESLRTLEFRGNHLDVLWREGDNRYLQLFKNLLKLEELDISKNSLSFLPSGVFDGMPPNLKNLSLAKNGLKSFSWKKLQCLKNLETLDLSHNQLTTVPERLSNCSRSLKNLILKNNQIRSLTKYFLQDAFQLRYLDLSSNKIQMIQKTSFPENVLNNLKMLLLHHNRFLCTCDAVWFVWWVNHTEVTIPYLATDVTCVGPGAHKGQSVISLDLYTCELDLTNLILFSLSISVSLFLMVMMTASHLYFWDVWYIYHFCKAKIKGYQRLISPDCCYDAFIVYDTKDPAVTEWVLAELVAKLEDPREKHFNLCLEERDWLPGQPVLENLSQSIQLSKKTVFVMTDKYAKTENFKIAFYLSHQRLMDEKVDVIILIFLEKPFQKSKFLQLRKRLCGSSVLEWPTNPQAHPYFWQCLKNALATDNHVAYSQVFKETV
Procedure, shortened: (§1)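 HEK293 cells stably expressing human TLR7 or TLR8, transiently transfected with SEAP reporter plasmid; medium replaced, SIMRA compounds added, 18 h incubation. Supernatant SEAP measured by QuantiBlue; expressed as fold increase in NF-κB activity over PBS control. Tabulated data at 50 μg/mL, representative of three independent experiments.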

PBMC [3] = assay: Immunomodulatory activity in human PBMC assessed as induction of IFN-alpha at 100 ug/ml after 24 hrs
[4] = biological target: T2, Toll-like receptor 8 (Homo sapiens) (UniProt Q9NR97); assay: Activation of human TLR8 expressed in HEK293XL assessed as fold induction of NF-kappaB activity at 50 ug/ml after 18 hrs by reporter gene assay relative to control; procedure, shortened: as §1
T2 sequence (whole entry): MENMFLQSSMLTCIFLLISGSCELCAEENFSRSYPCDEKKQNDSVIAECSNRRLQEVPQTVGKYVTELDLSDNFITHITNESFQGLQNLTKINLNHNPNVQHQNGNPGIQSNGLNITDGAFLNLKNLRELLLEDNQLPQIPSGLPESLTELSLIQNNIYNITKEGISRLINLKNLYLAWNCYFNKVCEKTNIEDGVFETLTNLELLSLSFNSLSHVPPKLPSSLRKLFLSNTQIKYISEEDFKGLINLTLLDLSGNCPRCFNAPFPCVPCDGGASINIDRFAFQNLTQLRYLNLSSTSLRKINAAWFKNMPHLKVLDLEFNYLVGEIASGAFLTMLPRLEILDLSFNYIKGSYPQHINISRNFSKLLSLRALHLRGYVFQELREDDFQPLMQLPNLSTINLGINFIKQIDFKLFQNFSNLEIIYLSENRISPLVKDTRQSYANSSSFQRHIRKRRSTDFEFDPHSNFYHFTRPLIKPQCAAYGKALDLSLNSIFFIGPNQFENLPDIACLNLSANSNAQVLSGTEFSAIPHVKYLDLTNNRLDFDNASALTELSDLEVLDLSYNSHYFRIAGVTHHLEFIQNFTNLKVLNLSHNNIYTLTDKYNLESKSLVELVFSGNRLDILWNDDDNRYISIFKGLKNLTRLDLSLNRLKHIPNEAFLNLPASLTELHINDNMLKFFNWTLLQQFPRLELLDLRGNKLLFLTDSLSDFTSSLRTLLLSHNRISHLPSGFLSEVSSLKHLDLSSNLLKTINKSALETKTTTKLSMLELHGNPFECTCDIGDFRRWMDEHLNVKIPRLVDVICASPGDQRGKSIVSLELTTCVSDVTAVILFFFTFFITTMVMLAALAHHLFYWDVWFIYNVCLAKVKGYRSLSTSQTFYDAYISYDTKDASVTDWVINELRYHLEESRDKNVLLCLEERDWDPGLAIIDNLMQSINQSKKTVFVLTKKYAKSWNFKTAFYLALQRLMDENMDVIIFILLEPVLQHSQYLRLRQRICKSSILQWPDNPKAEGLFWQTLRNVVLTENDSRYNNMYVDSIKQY

PBMC [5] = assay: Immunomodulatory activity in human PBMC assessed as induction of TNFalpha at 100 ug/ml after 24 hrs; assay type: functional, cell-based
Procedure, shortened: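 Human PBMCs plated at 5 × 10^6 cells/mL; compounds dissolved in PBS added at various concentrations, 37 °C for 24 h. Supernatant cytokines/chemokines quantified with human Luminex multiplex kit.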

SMILES	Activity (Splenocyte)	Activity [1]	fold change (FC) [2]	IFN-alpha (PBMC [3])	fold change (FC) [4]	Activity (PBMC [5])
Nc1ccn([C@@H]2O[C@H](COP(=O)(S)O[C@H]3[C@@H](O)[C@H](n4cnc5c(N)ncnc54)O[C@@H]3CO)[C@@H](OP(=O)(S)OC[C@H]3O[C@@H](n4ccc(=O)[nH]c4=O)[C@H](O)[C@@H]3OP(=O)(S)OC[C@H]3O[C@@H](n4ccc5c(=O)[nH]c(N)nc54)[C@H](O)[C@@H]3OP(=O)(S)OC[C@H]3O[C@@H](n4ccc(N)nc4=O)[C@H](O)[C@@H]3OP(=O)(S)OC[C@H]3O[C@@H](n4ccc5c(=O)[nH]c(N)nc54)[C@H](O)[C@@H]3OP(=O)(S)OC[C@H]3O[C@@H](n4cnc5c(N)ncnc54)[C@H](O)[C@@H]3OP(=O)(S)OC[C@H]3O[C@@H](n4ccc5c(=O)[nH]c(N)nc54)[C@H](O)[C@@H]3OP(=O)(S)OC[C@H]3O[C@@H](n4ccc(N)nc4=O)[C@H](O)[C@@H]3OP(=O)(S)OC[C@H]3O[C@@H](n4ccc(=O)[nH]c4=O)[C@H](O)[C@@H]3OP(=O)(S)OC[C@H]3O[C@@H](n4ccc(=O)[nH]c4=O)[C@H](O)[C@@H]3OP(=O)(S)OCC(O)COP(=O)(S)O[C@H]3[C@@H](O)[C@H](n4ccc(=O)[nH]c4=O)O[C@@H]3COP(=O)(S)O[C@H]3[C@@H](O)[C@H](n4ccc(=O)[nH]c4=O)O[C@@H]3COP(=O)(S)O[C@H]3[C@@H](O)[C@H](n4ccc(N)nc4=O)O[C@@H]3COP(=O)(S)O[C@H]3[C@@H](O)[C@H](n4ccc5c(=O)[nH]c(N)nc54)O[C@@H]3COP(=O)(S)O[C@H]3[C@@H](O)[C@H](n4cnc5c(N)ncnc54)O[C@@H]3COP(=O)(S)O[C@H]3[C@@H](O)[C@H](n4ccc5c(=O)[nH]c(N)nc54)O[C@@H]3COP(=O)(S)O[C@H]3[C@@H](O)[C@H](n4ccc(N)nc4=O)O[C@@H]3COP(=O)(S)O[C@H]3[C@@H](O)[C@H](n4ccc5c(=O)[nH]c(N)nc54)O[C@@H]3COP(=O)(S)O[C@H]3[C@@H](O)[C@H](n4ccc(=O)[nH]c4=O)O[C@@H]3COP(=O)(S)O[C@H]3[C@@H](O)[C@H](n4ccc(N)nc4=O)O[C@@H]3COP(=O)(S)O[C@H]3[C@@H](O)[C@H](n4cnc5c(N)ncnc54)O[C@@H]3CO)[C@H]2O)c(=O)n1 (some centres not stated)	Active	inactive	27	131 pg/mL	1.7	43.5 pg/mL
Nc1ccn([C@@H]2O[C@H](COP(=O)(S)O[C@H]3[C@@H](O)[C@H](n4cnc5c(N)ncnc54)O[C@@H]3COP(=O)(S)O[C@H]3[C@@H](O)[C@H](n4cnc5c(N)ncnc54)O[C@@H]3CO)[C@@H](OP(=O)(S)OC[C@H]3O[C@@H](n4ccc(=O)[nH]c4=O)[C@H](O)[C@@H]3OP(=O)(S)OC[C@H]3O[C@@H](n4ccc5c(=O)[nH]c(N)nc54)[C@H](O)[C@@H]3OP(=O)(S)OC[C@H]3O[C@@H](n4cnc5c(N)ncnc54)[C@H](O)[C@@H]3OP(=O)(S)OC[C@H]3O[C@@H](n4cnc5c(N)ncnc54)[C@H](O)[C@@H]3OP(=O)(S)OC[C@H]3O[C@@H](n4ccc5c(=O)[nH]c(N)nc54)[C@H](O)[C@@H]3OP(=O)(S)OC[C@H]3O[C@@H](n4ccc(N)nc4=O)[C@H](O)[C@@H]3OP(=O)(S)OC[C@H]3O[C@@H](n4ccc(=O)[nH]c4=O)[C@H](O)[C@@H]3OP(=O)(S)OC[C@H]3O[C@@H](n4ccc(=O)[nH]c4=O)[C@H](O)[C@@H]3OP(=O)(S)OCC(O)COP(=O)(S)O[C@H]3[C@@H](O)[C@H](n4ccc(=O)[nH]c4=O)O[C@@H]3COP(=O)(S)O[C@H]3[C@@H](O)[C@H](n4ccc(=O)[nH]c4=O)O[C@@H]3COP(=O)(S)O[C@H]3[C@@H](O)[C@H](n4ccc(N)nc4=O)O[C@@H]3COP(=O)(S)O[C@H]3[C@@H](O)[C@H](n4ccc5c(=O)[nH]c(N)nc54)O[C@@H]3COP(=O)(S)O[C@H]3[C@@H](O)[C@H](n4cnc5c(N)ncnc54)O[C@@H]3COP(=O)(S)O[C@H]3[C@@H](O)[C@H](n4cnc5c(N)ncnc54)O[C@@H]3COP(=O)(S)O[C@H]3[C@@H](O)[C@H](n4ccc5c(=O)[nH]c(N)nc54)O[C@@H]3COP(=O)(S)O[C@H]3[C@@H](O)[C@H](n4ccc(=O)[nH]c4=O)O[C@@H]3COP(=O)(S)O[C@H]3[C@@H](O)[C@H](n4ccc(N)nc4=O)O[C@@H]3COP(=O)(S)O[C@H]3[C@@H](O)[C@H](n4cnc5c(N)ncnc54)O[C@@H]3COP(=O)(S)O[C@H]3[C@@H](O)[C@H](n4cnc5c(N)ncnc54)O[C@@H]3CO)[C@H]2O)c(=O)n1 (some centres not stated)	Active	inactive	29.5	84.5 pg/mL	1	7.5 pg/mL
